Measurements taken from ChEMBL document CHEMBL1125049, “Aporphines as antagonists of dopamine D-1 receptors” (J Med Chem, 1990).
Calls of active or inactive are those of the source. The rule behind the calls is not given here.

Tests used:
[1] = species on record: Rattus norvegicus; type: functional
[2] = species on record: Rattus norvegicus; type: functional; remark: listed apart in the source
[3] = species on record: Rattus norvegicus; assay: Ability to stimulate adenylate cyclase in rat retinal tissue over basal levels; NS=no significant stimulation; type: functional
Procedure, shortened: (§1)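 Agonist mode: adenylate cyclase stimulation measured in rat retinal tissue in vitro, with (R)-apomorphine as positive control for D-1 agonist activity; assay run by a previously published adenylate cyclase procedure.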

[4] = molecular target: D(2) dopamine receptor (Rattus norvegicus, UniProt P61169); assay: In vitro binding affinity towards rat Dopamine receptor D2 by [3H]spiperone displacement.
Sequence of D(2) dopamine receptor (P61169 whole entry): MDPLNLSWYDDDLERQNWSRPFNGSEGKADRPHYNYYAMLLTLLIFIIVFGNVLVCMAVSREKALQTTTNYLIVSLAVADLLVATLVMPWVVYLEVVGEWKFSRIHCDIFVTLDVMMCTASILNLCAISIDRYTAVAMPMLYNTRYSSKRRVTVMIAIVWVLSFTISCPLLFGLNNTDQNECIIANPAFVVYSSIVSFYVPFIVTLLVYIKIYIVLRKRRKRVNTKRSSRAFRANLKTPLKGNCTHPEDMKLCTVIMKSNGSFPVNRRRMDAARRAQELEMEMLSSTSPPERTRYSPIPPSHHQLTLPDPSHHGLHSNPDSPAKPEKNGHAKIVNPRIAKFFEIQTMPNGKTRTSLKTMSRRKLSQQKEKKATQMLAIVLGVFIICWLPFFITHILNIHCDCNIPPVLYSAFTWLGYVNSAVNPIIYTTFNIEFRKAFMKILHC

[5] = molecular target: D(1A) dopamine receptor (Rattus norvegicus, UniProt P18901)
Sequence of D(1A) dopamine receptor (P18901 whole entry): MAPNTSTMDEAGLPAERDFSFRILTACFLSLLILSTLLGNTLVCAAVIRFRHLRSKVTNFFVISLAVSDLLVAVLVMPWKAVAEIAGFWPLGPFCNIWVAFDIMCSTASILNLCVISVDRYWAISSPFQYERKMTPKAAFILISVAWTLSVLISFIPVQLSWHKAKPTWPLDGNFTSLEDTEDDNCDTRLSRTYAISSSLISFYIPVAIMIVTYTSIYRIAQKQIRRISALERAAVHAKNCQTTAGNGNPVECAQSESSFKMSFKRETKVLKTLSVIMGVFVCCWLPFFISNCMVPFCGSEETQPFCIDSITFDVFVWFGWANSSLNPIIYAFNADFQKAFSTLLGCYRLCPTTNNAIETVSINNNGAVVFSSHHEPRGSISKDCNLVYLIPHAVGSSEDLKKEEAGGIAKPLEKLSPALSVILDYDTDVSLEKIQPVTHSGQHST

[6] = species on record: Rattus norvegicus; assay: Ability to stimulate adenylate cyclase in rat retinal tissue over basal levels; type: functional
Procedure, shortened: as §1

[7] = species on record: Rattus norvegicus; assay: Ability to block adenylate cyclase stimulation caused by 10 uM dopamine in rat retinal tissue in vitro at a concentration of 100 uM; type: functional
[8] = Activity was determined against Adenylate cyclase

Row | IC50 [8] [nM] | Compound | Inhibition [1] [%] | Inhibition [2] [%] | inhibition [3] | IC50 [4] [nM] | IC50 [5] [nM] | Stimulation [3] | Stimulation [6] [%] | Inhibition [7] [%]
1 | – | CN1CCc2cccc3c2[C@H]1Cc1c([N+](=O)[O-])ccc(O)c1-3 | 7.2 | 33.5 | – | – | – | – | – | –
2 | – | CN1CCc2cccc3c2[C@H]1Cc1ccc(Br)c(O)c1-3 | 24.4 | 87.8 | inactive | 664 | 171 | – | – | –
3 | – | CN1CCc2cccc3c2[C@@H]1Cc1cc(Br)cc(O)c1-3 | 16.8 | 3.2 | – | > 1000 | > 1000 | – | – | –
4 | – | CN1CCc2cccc3c2[C@@H]1Cc1c(Br)ccc(O)c1-3 | 11.9 | 79.4 | – | > 10000 | 8610 | – | – | –
5 | – | CN1CCc2cccc3c2[C@H]1Cc1c(Br)cc(Br)c(O)c1-3 | 8.5 | 45.9 | – | > 1000 | > 1000 | – | – | –
6 | – | CN1CCc2cccc3c2[C@@H]1Cc1ccc(Br)c(O)c1-3 | 9.8 | 54.2 | – | 2930 | 3340 | – | – | –
7 | – | CN1CCc2cccc3c2[C@H]1Cc1cc(Br)cc(O)c1-3 | 5.3 | 73.4 | inactive | 2580 | 818 | – | – | –
8 | – | COc1ccc2c(c1O)-c1c3c(cc4c1[C@H](C2)N(C)CC4)OCO3 [(S)-BULBOCAPNINE] | 24.4 | 85.1 | – | 14000 | 739 | – | – | –
9 | – | CN1CCc2cccc3c2[C@H]1Cc1ccc(Cl)c(O)c1-3 | 19.7 | 82 | – | 803 | 637 | – | – | –
10 | – | CN1CCc2cccc3c2[C@H]1Cc1cccc(O)c1-3 | 31.2 | 87.8 | – | 58 | 107 | inactive | – | –
11 | – | CN1CCc2cccc3c2[C@@H]1Cc1cccc(O)c1-3 | 0.8 | 38 | – | 2240 | 5060 | inactive | – | –
12 | – | CN1CCc2cccc3c2[C@H]1Cc1ccc(O)c(O)c1-3 [APOMORPHINE] | – | – | – | – | – | – | 91.5 | –
13 | – | CN1CCc2cccc3c2[C@H]1Cc1c(Cl)ccc(O)c1-3 | 12.6 | 71.6 | – | 500 | 561 | – | – | –
14 | – | CN1CCc2cccc3c2[C@@H]1Cc1ccc(O)c(O)c1-3 [(S)APOMORPHINE] | – | 42.3 | – | – | – | – | – | –
15 | – | COc1ccc2c(c1O)-c1cccc3c1[C@@H](C2)N(C)CC3 [APOCIDEINE] | – | 5.7 | – | 2080 | 13300 | inactive | – | –
16 | – | CCCN1CCC[C@@H]2Cc3nc(N)ncc3C[C@H]21 [QUINELORANE] | – | – | – | 151 | > 10000 | inactive | – | 6.8
17 | 3 | CN1CCc2cc(Cl)c(O)cc2[C@@H](c2ccccc2)C1 [SCH-23390] | 86 | 89.7 | – | – | – | – | – | –
18 | – | CN1CCc2cccc3c2[C@H]1Cc1c(Br)ccc(O)c1-3 | 13.1 | 83.3 | – | 449 | 181 | inactive | – | –
19 | – | COc1cccc2c1-c1cccc3c1[C@H](C2)N(C)CC3 | 0.7 | 0 | – | 829 | 12100 | – | – | –
20 | – | COc1cccc2c1-c1cccc3c1[C@@H](C2)N(C)CC3 | 7.7 | 31.7 | – | 2160 | 3280 | – | – | –
